According to ChEMBL document CHEMBL1155465, “"Viologen" dendrimers as antiviral agents: the effect of charge number and distance” (J Med Chem, 2010):
pEC50: −log10 of the molar value.

Experiments:
[1] = tested on: Human immunodeficiency virus 1; experiment: Antiviral activity against HIV1 3B infected in human MT4 cells after 5 days by MTT assay; format: functional, organism-based; details: Human immunodeficiency virus 1, 3B, MT4, 120 h
In short: (§1)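 MT-4 cells in RPMI 1640 with 10% heat-inactivated FCS, 2 mM L-glutamine, 0.1% bicarbonate and gentamicin, seeded at 6 × 10⁵ cells/mL final with virus or mock infection. Viability read by MTT after 5 days at 540 and 690 nm, using the median OD of three wells. CC50 is 50% loss of mock-infected OD540. EC50 is 50% inhibition of virus-induced CPE. SI = CC50/EC50. Mean ± SD of ≥2 experiments.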

[2] = Cytotoxicity against human MT4 cells after 5 days by MTT assay; format: cell-based; in short: as §1
[3] = Selectivity index, ratio of CC50 for human MT4 cells to EC50 for HIV1 3B; format: toxicity, cell-based; details: read-out: Ratio CC50/EC50; in short: as §1
[4] = tested on: Human immunodeficiency virus 2; experiment: Antiviral activity against HIV2 ROD infected in human MT4 cells after 5 days by MTT assay; format: functional, organism-based; details: Human immunodeficiency virus 2, ISOLATE ROD, MT4, 120 h; in short: as §1
[5] = tested on: Simian immunodeficiency virus; experiment: Antiviral activity against SIV MAC251 infected in human MT4 cells after 5 days by MTT assay; format: functional, organism-based; details: MAC251, MT4, 120 h; in short: as §1
[6] = tested on: Human immunodeficiency virus; experiment: Antiviral activity against HIV SO6141 infected in human MT4 cells after 5 days by MTT assay; format: functional, organism-based; details: Human immunodeficiency virus 1, SO6141, MT4, 120 h; in short: as §1
Vaccinia virus = experiment: Antiviral activity against Vaccina virus infected in human E6SM cell assessed as inhibition of virus-induced cytopathicity; format: functional, organism-based; details: Orthopoxvirus vaccinia
Human respirovirus 3 = experiment: Antiviral activity against Parainfluenza virus 3 infected in african green monkey Vero cells assessed as inhibition of virus-induced cytopathicity; format: functional, organism-based; details: Human respirovirus 3, Vero
[7] = Selectivity index, ratio of CC50 for human PBMC to EC50 for HIV1 3B
In short: (§2)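 PBMCs infected with HIV-1 IIIB and cultured with a range of compound concentrations. EC50 is 50% inhibition of supernatant p24 core antigen (ELISA) relative to drug-free culture. CC50 is 50% reduction in cell viability. SI = CC50/EC50. Mean ± SD of ≥2 experiments.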

[8] = tested on: Respiratory syncytial virus; experiment: Antiviral activity against RSV infected in human HeLa cell assessed as inhibition of virus-induced cytopathicity; format: functional, organism-based
Human alphaherpesvirus 1 [9] = experiment: Antiviral activity against TK-deficient acyclovir-resistant HSV1 KOS infected in human E6SM cell assessed as inhibition of virus-induced cytopathicity; format: functional, organism-based; details: Human alphaherpesvirus 1, KOS
Human alphaherpesvirus 1 [10] = experiment: Antiviral activity against HSV1 KOS infected in human E6SM cell assessed as inhibition of virus-induced cytopathicity; format: functional, organism-based; details: Human alphaherpesvirus 1, KOS
Human alphaherpesvirus 2 = experiment: Antiviral activity against HSV2 G infected in human E6SM cell assessed as inhibition of virus-induced cytopathicity; format: functional, organism-based; details: Human alphaherpesvirus 2, strain G
[11] = Cytotoxicity against human PBMC after 5 days by MTT assay; format: cell-based; in short: as §2
[12] = tested on: Human immunodeficiency virus 1; experiment: Antiviral activity against HIV1 3B infected in human PBMC assessed as inhibition of viral p24 antigen production by ELISA; format: functional, organism-based; details: Human immunodeficiency virus 1, 3B; in short: as §2
[13] = Cytotoxicity against human E6SM cells by MTT assay; format: cell-based
Sindbis virus = experiment: Antiviral activity against Sindbis virus infected in african green monkey Vero cells assessed as inhibition of virus-induced cytopathicity; format: functional, organism-based
Reovirus sp. = experiment: Antiviral activity against Reovirus infected in african green monkey Vero cells assessed as inhibition of virus-induced cytopathicity; format: functional, organism-based
[14] = tested on: Vesicular stomatitis virus; experiment: Antiviral activity against VSV infected in human HeLa cell assessed as inhibition of virus-induced cytopathicity; format: functional, organism-based
[15] = Cytotoxicity against african green monkey Vero cells by MTT assay; format: cell-based; details: chlorocebus sabaeus
[16] = tested on: Vesicular stomatitis virus; experiment: Antiviral activity against VSV infected in human E6SM cell assessed as inhibition of virus-induced cytopathicity; format: functional, organism-based
Punta Toro virus = experiment: Antiviral activity against Punta Toro virus infected in african green monkey Vero cells assessed as inhibition of virus-induced cytopathicity; format: functional, organism-based
[17] = Cytotoxicity against human HeLa cells by MTT assay; format: cell-based

For `C=C[n+]1ccc(-c2cc[n+](Cc3cc(C[n+]4ccc(-c5cc[n+](C=C)cc5)cc4)cc(C[n+]4ccc(-c5cc[n+](C=C)cc5)cc4)c3)cc2)cc1`, the pEC50 [1] was < 4.48, the CC50 at 120 h [2] was 33.4 µM and the selectivity ratio [3] was < 1. The pEC50 [4] was < 4.48.
In the case of `OCC[n+]1ccc(-c2cc[n+](Cc3cc(C[n+]4ccc(-c5cc[n+](CCO)cc5)cc4)cc(C[n+]4ccc(-c5cc[n+](CCO)cc5)cc4)c3)cc2)cc1`, the pEC50 [1] was 4.48, the CC50 at 120 h [2] was > 104 µM and the pEC50 [5] was 4.42. The pEC50 [6] was < 3.98, the selectivity ratio [3] was 3.11 and the pEC50 [4] was < 3.98.
With `CC[n+]1ccc(-c2cc[n+](Cc3cc(C[n+]4ccc(-c5cc[n+](CC)cc5)cc4)cc(C[n+]4ccc(-c5cc[n+](Cc6cc(C[n+]7ccc(-c8cc[n+](Cc9cc(C[n+]%10ccc(-c%11cc[n+](CC)cc%11)cc%10)cc(C[n+]%10ccc(-c%11cc[n+](CC)cc%11)cc%10)c9)cc8)cc7)cc(-[n+]7ccc(-c8cc[n+](-c9cc(C[n+]%10ccc(-c%11cc[n+](Cc%12cc(C[n+]%13ccc(-c%14cc[n+](CC)cc%14)cc%13)cc(C[n+]%13ccc(-c%14cc[n+](CC)cc%14)cc%13)c%12)cc%11)cc%10)cc(C[n+]%10ccc(-c%11cc[n+](Cc%12cc(C[n+]%13ccc(-c%14cc[n+](CC)cc%14)cc%13)cc(C[n+]%13ccc(-c%14cc[n+](CC)cc%14)cc%13)c%12)cc%11)cc%10)c9)cc8)cc7)c6)cc5)cc4)c3)cc2)cc1.F[P-](F)(F)(F)(F)F.F[P-](F)(F)(F)(F)F.F[P-](F)(F)(F)(F)F.F[P-](F)(F)(F)(F)F.F[P-](F)(F)(F)(F)F.F[P-](F)(F)(F)(F)F.F[P-](F)(F)(F)(F)F.F[P-](F)(F)(F)(F)F.F[P-](F)(F)(F)(F)F.F[P-](F)(F)(F)(F)F.F[P-](F)(F)(F)(F)F.F[P-](F)(F)(F)(F)F.F[P-](F)(F)(F)(F)F.F[P-](F)(F)(F)(F)F.F[P-](F)(F)(F)(F)F.F[P-](F)(F)(F)(F)F.F[P-](F)(F)(F)(F)F.F[P-](F)(F)(F)(F)F.F[P-](F)(F)(F)(F)F.F[P-](F)(F)(F)(F)F.F[P-](F)(F)(F)(F)F.F[P-](F)(F)(F)(F)F.F[P-](F)(F)(F)(F)F.F[P-](F)(F)(F)(F)F.F[P-](F)(F)(F)(F)F.F[P-](F)(F)(F)(F)F` the EC50 (Vaccinia virus) was > 50 µg/mL, the EC50 (Human respirovirus 3) was > 50 µg/mL and the pEC50 [1] was 5.85. The “Ratio CC50/EC50” value [7] was <1, the EC50 [8] was 50 µg/mL and the EC50 (Human alphaherpesvirus 1 [9]) was 30 µg/mL. It also gave an EC50 (Human alphaherpesvirus 1 [10]) of 6 µg/mL, an EC50 (Human alphaherpesvirus 2) of 50 µg/mL and a CC50 at 120 h [11] of 0.52 µg/mL. For the same molecule, the CC50 at 120 h [2] was > 18.6 µM, the EC50 [12] was > 0.52 µg/mL and the MCC [13] was > 50 µg/mL. For the same molecule, the EC50 (Sindbis virus) was > 50 µg/mL, the pEC50 [5] was ≤ 6.31 and the pEC50 [6] was 5.91. The EC50 (Reovirus sp.) was > 50 µg/mL, the EC50 [14] was > 50 µg/mL and the MCC [15] was > 50 µg/mL. The EC50 [16] was > 50 µg/mL, the selectivity ratio [3] was 13.3 and the EC50 (Punta Toro virus) was > 50 µg/mL. The MCC [17] was > 50 µg/mL and the pEC50 [4] was 5.01.
With `C=C[n+]1ccc(-c2ccncc2)cc1` the pEC50 [1] was < 4.80, the CC50 at 120 h [2] was 15.9 µM and the selectivity ratio [3] was < 1. For the same molecule, the pEC50 [4] was < 4.80.
In the case of `C=C[n+]1ccc(-c2cc[n+](CCc3ccc([N+](=O)[O-])cc3)cc2)cc1`, the pEC50 [1] was < 6.40, the CC50 at 120 h [2] was 0.4 µM and the selectivity ratio [3] was < 1. For the same molecule, the pEC50 [4] was < 6.40.
In the case of `CC[n+]1ccc(-c2cc[n+](Cc3ccc(CBr)cc3)cc2)cc1`, the pEC50 [1] was < 6.05, the CC50 at 120 h [2] was 0.9 µM and the selectivity ratio [3] was < 1. The pEC50 [4] was < 6.05.
With `CC[n+]1ccc(-c2ccncc2)cc1` the pEC50 [1] was < 3.55, the CC50 at 120 h [2] was 281 µM and the selectivity ratio [3] was < 1. For the same molecule, the pEC50 [4] was < 3.55.
In the case of `OCc1cc(CO)cc(-[n+]2ccc(-c3cc[n+](-c4cc(CO)cc(CO)c4)cc3)cc2)c1`, the pEC50 [1] was < 5.57, the CC50 at 120 h [2] was 2.7 µM and the selectivity ratio [3] was < 1. For the same molecule, the pEC50 [4] was < 5.57.
For `CC[n+]1ccc(-c2cc[n+](Cc3cc(C[n+]4ccc(-c5cc[n+](CC)cc5)cc4)cc(C[n+]4ccc(-c5cc[n+](CC)cc5)cc4)c3)cc2)cc1`, the pEC50 [1] was < 4.09, the CC50 at 120 h [2] was > 81.1 µM and the selectivity ratio [3] was < 1. The pEC50 [4] was < 4.09.
In the case of `BrCC[n+]1ccc(-c2ccncc2)cc1`, the pEC50 [1] was < 4.10, the CC50 at 120 h [2] was 79.2 µM and the selectivity ratio [3] was < 1. The pEC50 [4] was < 4.10.
For `BrCc1cc(CBr)cc(-[n+]2ccc(-c3cc[n+](-c4cc(CBr)cc(CBr)c4)cc3)cc2)c1`, the pEC50 [1] was < 3.83, the CC50 at 120 h [2] was > 148 µM and the selectivity ratio [3] was < 1. The pEC50 [4] was < 3.83.
With `CC[n+]1ccc(-c2cc[n+](Cc3cc(CO)cc(C[n+]4ccc(-c5cc[n+](CC)cc5)cc4)c3)cc2)cc1` the pEC50 [1] was < 4.97, the CC50 at 120 h [2] was 10.6 µM and the selectivity ratio [3] was < 1. The pEC50 [4] was < 4.97.
